Experimental data reported in ChEMBL document CHEMBL4706536, “Novel HIV-1 capsid-targeting small molecules of the PF74 binding site” (Eur J Med Chem, 2020).

Key:
[1] = Cytotoxicity against human TZM cells expressing GFP assessed as reduction in cell viability after 72 hrs by XTT assay; type: cell-based
Outline: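 TZM-GFP cells were seeded at 1×10^4 per well and exposed continuously to increasing compound concentrations for 72 h. Viable cells were measured by XTT. CC50 came from a log(inhibitor) vs normalized response, variable-slope fit, averaged across independent experiments. Duplicate wells, ≥2 experiments, mean ± SD.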

[2] = tested on: Human immunodeficiency virus 1; test: Antiviral activity against HIV 1 NL4-3 infected in human TZM cells expressing GFP assessed as inhibition LTR-activated GFP expression at 2 uM preincubated for 24 hrs followed by viral infection and measured after 48 hrs relative to control; type: functional; settings: Human immunodeficiency virus 1, NL4-3, TZM, time 72 hrs
Outline: (§1)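 TZM-GFP cells were seeded at 1×10^4 per well. After 24 h, medium was replaced with compound at a single concentration. After a further 24 h, cells were infected with HIV-1 NL4-3 (MOI = 1) and incubated 48 h. GFP-positive cells were counted by imaging and expressed as % inhibition of LTR-driven GFP versus compound-free DMSO control. Run in duplicate, at least two independent experiments.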

[3] = tested on: Human immunodeficiency virus 1; test: Antiviral activity against HIV 1 NL4-3 infected in human TZM cells expressing GFP assessed as inhibition LTR-activated GFP expression at 20 uM preincubated for 24 hrs followed by viral infection and measured after 48 hrs relative to control; type: functional; settings: Human immunodeficiency virus 1, NL4-3, TZM, time 72 hrs; outline: as §1
[4] = Half life in human liver microsomes at 1 uM in presence of NADPH preincubated for 15 mins followed by NADPH addition and measured up to 60 mins by LC-MS/MS analysis; type: ADME, Microsome; settings: time 15-75 min
Outline: (§2)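 Compound at 1 µM final was preincubated 15 min at 37 °C with human or mouse liver microsomes (0.5 mg/mL protein) and 1 mM MgCl2 in 0.1 M potassium phosphate, pH 7.4. The reaction was started with 1 mM NADPH at 37 °C and sampled at 0, 5, 15, 30 and 60 min. Samples were quenched in acetonitrile/0.1% formic acid with internal standard; t1/2 was determined by LC-MS/MS. A no-NADPH control ran in parallel. Done in duplicate.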

[5] = Half life in mouse liver microsomes at 1 uM in presence of NADPH preincubated for 15 mins followed by NADPH addition and measured up to 60 mins by LC-MS/MS analysis; type: ADME, Microsome; settings: time 15-75 min; outline: as §2
[6] = tested on: Human immunodeficiency virus 1; test: Antiviral activity against HIV 1 NL4-3 infected in human TZM cells expressing GFP assessed as reduction in LTR-activated GFP expression preincubated for 24 hrs followed by viral infection and measured after 48 hrs; type: functional, organism-based; settings: Human immunodeficiency virus 1, NL4-3, TZM
Outline: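 TZM-GFP cells were seeded at 1×10^4 per well. After 24 h they were given increasing compound concentrations for 24 h, then infected with HIV-1 NL4-3 (MOI = 1) for 48 h. GFP-positive cells were counted versus DMSO control. EC50 came from a log(inhibitor) vs normalized response, variable-slope fit, calculated per independent experiment and averaged. Duplicate wells, ≥2 experiments, mean ± SD.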

Row | Compound | CC50 at 72 h [1] [µM] | inhibition at 2 µM [2] [%] | inhibition at 20 µM [3] [%] | half-life at 1 µM [4] [min] | half-life at 1 µM [5] [min] | EC50 [6] [µM]
1 | CN(C(=O)[C@H](Cc1ccccc1)NC(=O)Cn1cnc2c1c(=O)n(C)c(=O)n2C)c1ccccc1 | > 50 | 10 | 94 | 4.7 | 1.2 | –
2 | CCN(C(=O)[C@H](Cc1ccccc1)NC(=O)Cn1cnc2c1c(=O)n(C)c(=O)n2C)c1ccccc1 | > 50 | 0 | 94 | – | – | –
3 | CN(C(=O)[C@H](Cc1ccccc1)NC(=O)Cn1cnc2c1c(=O)n(C)c(=O)n2C)c1cccc(Cl)c1 | > 50 | 0 | 71 | – | – | –
4 | CN(C(=O)[C@H](Cc1ccccc1)NC(=O)Cc1c[nH]c2ccc(O)cc12)c1cccc(F)c1 | 47 | – | – | – | – | 0.32
5 | COc1ccc2[nH]cc(CC(=O)N[C@@H](Cc3ccccc3)C(=O)N(C)c3ccccc3)c2c1 | 48 | – | – | 1.2 | 0.5 | 0.56
6 | COc1ccc2[nH]cc(CC(=O)N[C@@H](Cc3ccccc3)C(=O)N(C)c3ccc(F)cc3)c2c1 | > 50 | – | – | – | – | 0.57
7 | CN(C(=O)[C@H](Cc1ccccc1)NC(=O)Cc1c[nH]c2ccc(O)cc12)c1cccc(Br)c1 | > 100 | – | – | – | – | 0.38
8 | COc1ccc2[nH]cc(CC(=O)N[C@@H](Cc3ccccc3)C(=O)N(C)c3ccc(C)cc3)c2c1 | > 50 | – | – | – | – | 0.28
9 | CN(C(=O)[C@H](Cc1ccccc1)NC(=O)Cn1cnc2c1c(=O)n(C)c(=O)n2C)c1cccc(F)c1 | > 50 | 1 | 67 | – | – | –
10 | CN(C(=O)[C@H](Cc1ccccc1)NC(=O)Cc1c[nH]c2ccc(O)cc12)c1cccc(C(F)(F)F)c1 | 65 | – | – | – | – | 0.48
11 | CN(C(=O)[C@H](Cc1ccccc1)NC(=O)Cn1cnc2c1c(=O)n(C)c(=O)n2C)c1ccc(Cl)cc1 | > 50 | 6 | 96 | – | – | –
12 | CN(C(=O)[C@H](Cc1ccccc1)NC(=O)Cn1cnc2c1c(=O)n(C)c(=O)n2C)c1ccc(F)cc1 | > 50 | 14 | 85 | – | – | –
13 | CN(C(=O)[C@H](Cc1ccccc1)NC(=O)Cc1c[nH]c2ccc(O)cc12)c1cccc(Cl)c1 | > 100 | – | – | – | – | 0.31
14 | CN(C(=O)[C@H](Cc1ccccc1)NC(=O)Cc1c[nH]c2ccc(O)cc12)c1ccc(F)cc1 | > 50 | – | – | – | – | 0.46
15 | COc1ccc2[nH]cc(CC(=O)N[C@@H](Cc3ccccc3)C(=O)N(C)c3ccc(Cl)cc3)c2c1 | > 50 | – | – | 1.8 | 0.6 | 0.31
16 | COc1ccc2[nH]cc(CC(=O)N[C@@H](Cc3ccccc3)C(=O)N(C)c3cccc(F)c3)c2c1 | > 50 | – | – | – | – | 0.99
17 | Cc1ccc(N(C)C(=O)[C@H](Cc2ccccc2)NC(=O)Cn2cnc3c2c(=O)n(C)c(=O)n3C)cc1 | > 50 | 18 | 98 | – | – | –
